What is called IC50 is the concentration that inhibits the measured activity by half. Higher therefore signals lower potency. The GI50 is the concentration at which growth is held to half of that of the control. One may read the AUC(0-inf) as total exposure, with the tail of the curve extrapolated. One may read the Tmax as the time at which the peak concentration occurs.

The text below walks through data of ChEMBL document CHEMBL4052588, “Design of a Biased Potent Small Molecule Inhibitor of the Bromodomain and PHD Finger-Containing (BRPF) Proteins Suitable for Cellular and in Vivo Studies” (J Med Chem, 2017).

In data set [1] the target is T1, Chromatin remodeling regulator CECR2 (Homo sapiens, UniProt Q9BXF3). Kind of data set: Inhibition of human His tagged CECR2 incubated for 30 mins followed by addition of biotinylated peptide and further incubation for 30 mins measured by AlphaScreen assay.
Data set [2] has as its target T1, Chromatin remodeling regulator CECR2. Kind of data set: Inhibition of human CECR2 expressed in Escherichia coli BL21 after 1 hr by BROMOscan assay.
In data set [3] the target is Bromodomain adjacent to zinc finger domain protein 2A (Homo sapiens, UniProt Q9UIF9). Nature of the data set: Inhibition of human BAZ2A expressed in Escherichia coli BL21 after 1 hr by BROMOscan assay.
A further data set concerns SW-620. Nature of the data set: Growth inhibition of human SW620 cells after 72 hrs. In kind it is functional. The settings on record: SW-620, 72 h.
The target of data set [4] is T2, Bromodomain-containing protein 1 (Homo sapiens, UniProt O95696).
T2 sequence (O95696 whole entry): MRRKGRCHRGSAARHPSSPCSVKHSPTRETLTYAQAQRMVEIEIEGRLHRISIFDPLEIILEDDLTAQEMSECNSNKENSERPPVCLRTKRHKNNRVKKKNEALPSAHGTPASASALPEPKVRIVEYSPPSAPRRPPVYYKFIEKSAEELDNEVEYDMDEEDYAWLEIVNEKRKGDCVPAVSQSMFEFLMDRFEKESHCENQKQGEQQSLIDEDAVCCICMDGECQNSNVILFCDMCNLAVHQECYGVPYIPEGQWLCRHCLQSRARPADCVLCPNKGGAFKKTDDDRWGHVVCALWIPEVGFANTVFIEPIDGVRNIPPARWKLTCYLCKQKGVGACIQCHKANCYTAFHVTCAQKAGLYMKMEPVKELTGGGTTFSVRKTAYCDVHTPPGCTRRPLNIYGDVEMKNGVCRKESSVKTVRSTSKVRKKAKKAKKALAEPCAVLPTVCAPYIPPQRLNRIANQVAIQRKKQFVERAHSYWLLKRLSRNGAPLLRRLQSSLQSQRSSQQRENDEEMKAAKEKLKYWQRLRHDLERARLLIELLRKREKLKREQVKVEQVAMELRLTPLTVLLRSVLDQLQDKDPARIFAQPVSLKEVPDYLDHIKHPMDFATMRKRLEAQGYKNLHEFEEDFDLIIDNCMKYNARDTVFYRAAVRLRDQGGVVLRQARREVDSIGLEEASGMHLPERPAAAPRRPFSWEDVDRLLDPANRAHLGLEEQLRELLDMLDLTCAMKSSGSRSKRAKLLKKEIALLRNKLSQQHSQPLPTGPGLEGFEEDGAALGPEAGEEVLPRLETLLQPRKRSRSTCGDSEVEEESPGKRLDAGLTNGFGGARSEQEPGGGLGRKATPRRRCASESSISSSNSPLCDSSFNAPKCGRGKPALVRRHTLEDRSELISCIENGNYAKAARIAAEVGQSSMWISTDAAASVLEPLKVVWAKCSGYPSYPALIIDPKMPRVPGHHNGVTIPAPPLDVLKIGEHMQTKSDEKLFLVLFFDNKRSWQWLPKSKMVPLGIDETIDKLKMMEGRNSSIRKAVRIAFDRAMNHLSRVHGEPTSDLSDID
Nature of the data set: Inhibition of human His tagged BRPF2 incubated for 30 mins followed by addition of biotinylated peptide and further incubation for 30 mins measured by AlphaScreen assay.

In the next data set the test system is OCI-AML2. Nature of the data set: Growth inhibition of human OCI-AML2 cells after 72 hrs. It is filed as functional. As to conditions: OCI-AML2, 72 h.
Data set [5] is described as follows: Growth inhibition of human QGP1 cells after 72 hrs. In kind it is functional. As to conditions: QGP-1, 72 h.
The test system of another data set is SK-CO-1. Nature of the data set: Growth inhibition of human SKCO1 cells after 72 hrs. It is filed as functional. The settings on record: SK-CO-1, 72 h.
Data set [6] is described as follows: AUC (0 to infinity) in CD-1 mouse blood at 3 mg/kg, po. As to conditions: whole blood. In kind it is ADME, organism-based. The arrangement: dose 3 mg/kg, time infinity, route oral. The gist of the method: (§1)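 Female CD-1 mice (n = 3), single dosing: intravenous 1.0 mg/kg, or oral 3.0 mg/kg given as a suspension. Blood levels were followed over time to derive clearance, volume of distribution, elimination half-life, Cmax, Tmax, AUC0−∞, oral bioavailability and fraction absorbed.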

The next data set concerns HepG2. Nature of the data set: Growth inhibition of human HepG2 cells after 72 hrs. As to conditions: HepG2, 72 h. In kind it is functional.
Data set [7] in a line: Tmax in CD-1 mouse blood at 3 mg/kg, po. In kind it is ADME, organism-based. The settings on record: whole blood. A digest of the protocol: as §1
Data set [8] addresses T3, Bromodomain and PHD finger-containing protein 3 (Homo sapiens, UniProt Q9ULD4).
T3 sequence (Q9ULD4 whole entry): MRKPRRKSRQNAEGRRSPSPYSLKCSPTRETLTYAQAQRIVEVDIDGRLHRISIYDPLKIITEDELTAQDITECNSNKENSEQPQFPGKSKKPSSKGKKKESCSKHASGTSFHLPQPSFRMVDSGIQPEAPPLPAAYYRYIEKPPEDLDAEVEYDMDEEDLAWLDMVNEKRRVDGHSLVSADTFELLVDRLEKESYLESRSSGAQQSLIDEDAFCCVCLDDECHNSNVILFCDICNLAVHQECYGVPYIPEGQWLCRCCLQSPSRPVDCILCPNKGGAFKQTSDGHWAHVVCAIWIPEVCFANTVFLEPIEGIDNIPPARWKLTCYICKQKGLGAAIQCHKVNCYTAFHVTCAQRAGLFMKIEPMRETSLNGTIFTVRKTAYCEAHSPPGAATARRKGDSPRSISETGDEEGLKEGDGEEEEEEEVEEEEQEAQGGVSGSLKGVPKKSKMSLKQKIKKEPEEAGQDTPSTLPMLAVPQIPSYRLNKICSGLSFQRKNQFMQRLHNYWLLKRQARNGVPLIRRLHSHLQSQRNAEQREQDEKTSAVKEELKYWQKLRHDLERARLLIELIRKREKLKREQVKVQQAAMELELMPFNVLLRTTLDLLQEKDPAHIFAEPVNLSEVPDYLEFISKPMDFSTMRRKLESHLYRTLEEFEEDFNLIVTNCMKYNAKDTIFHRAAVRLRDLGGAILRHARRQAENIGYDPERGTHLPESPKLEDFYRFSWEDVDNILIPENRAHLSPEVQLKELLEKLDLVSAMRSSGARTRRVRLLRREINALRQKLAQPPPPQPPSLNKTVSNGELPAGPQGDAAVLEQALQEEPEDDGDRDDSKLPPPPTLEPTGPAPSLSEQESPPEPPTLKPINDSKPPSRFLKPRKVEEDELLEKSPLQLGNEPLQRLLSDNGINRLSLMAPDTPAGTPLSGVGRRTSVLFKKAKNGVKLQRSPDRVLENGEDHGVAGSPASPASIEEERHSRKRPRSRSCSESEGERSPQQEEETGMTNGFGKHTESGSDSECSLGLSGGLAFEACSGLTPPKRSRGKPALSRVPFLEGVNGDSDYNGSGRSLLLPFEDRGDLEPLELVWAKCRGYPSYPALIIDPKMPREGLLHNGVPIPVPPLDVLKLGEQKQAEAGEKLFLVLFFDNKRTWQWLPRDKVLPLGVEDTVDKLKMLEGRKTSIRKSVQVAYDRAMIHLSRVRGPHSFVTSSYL
Nature of the data set: Inhibition of human His tagged BRPF3 incubated for 30 mins followed by addition of biotinylated peptide and further incubation for 30 mins measured by AlphaScreen assay. The gist of the method:
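AlphaScreen biochemical readout of bromodomain inhibition, giving an IC50. Compound series were made by serial dilution of a 100 mM DMSO stock. […] Differences under 2-fold are treated as not significant.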

T1 sequence (Q9BXF3 whole entry): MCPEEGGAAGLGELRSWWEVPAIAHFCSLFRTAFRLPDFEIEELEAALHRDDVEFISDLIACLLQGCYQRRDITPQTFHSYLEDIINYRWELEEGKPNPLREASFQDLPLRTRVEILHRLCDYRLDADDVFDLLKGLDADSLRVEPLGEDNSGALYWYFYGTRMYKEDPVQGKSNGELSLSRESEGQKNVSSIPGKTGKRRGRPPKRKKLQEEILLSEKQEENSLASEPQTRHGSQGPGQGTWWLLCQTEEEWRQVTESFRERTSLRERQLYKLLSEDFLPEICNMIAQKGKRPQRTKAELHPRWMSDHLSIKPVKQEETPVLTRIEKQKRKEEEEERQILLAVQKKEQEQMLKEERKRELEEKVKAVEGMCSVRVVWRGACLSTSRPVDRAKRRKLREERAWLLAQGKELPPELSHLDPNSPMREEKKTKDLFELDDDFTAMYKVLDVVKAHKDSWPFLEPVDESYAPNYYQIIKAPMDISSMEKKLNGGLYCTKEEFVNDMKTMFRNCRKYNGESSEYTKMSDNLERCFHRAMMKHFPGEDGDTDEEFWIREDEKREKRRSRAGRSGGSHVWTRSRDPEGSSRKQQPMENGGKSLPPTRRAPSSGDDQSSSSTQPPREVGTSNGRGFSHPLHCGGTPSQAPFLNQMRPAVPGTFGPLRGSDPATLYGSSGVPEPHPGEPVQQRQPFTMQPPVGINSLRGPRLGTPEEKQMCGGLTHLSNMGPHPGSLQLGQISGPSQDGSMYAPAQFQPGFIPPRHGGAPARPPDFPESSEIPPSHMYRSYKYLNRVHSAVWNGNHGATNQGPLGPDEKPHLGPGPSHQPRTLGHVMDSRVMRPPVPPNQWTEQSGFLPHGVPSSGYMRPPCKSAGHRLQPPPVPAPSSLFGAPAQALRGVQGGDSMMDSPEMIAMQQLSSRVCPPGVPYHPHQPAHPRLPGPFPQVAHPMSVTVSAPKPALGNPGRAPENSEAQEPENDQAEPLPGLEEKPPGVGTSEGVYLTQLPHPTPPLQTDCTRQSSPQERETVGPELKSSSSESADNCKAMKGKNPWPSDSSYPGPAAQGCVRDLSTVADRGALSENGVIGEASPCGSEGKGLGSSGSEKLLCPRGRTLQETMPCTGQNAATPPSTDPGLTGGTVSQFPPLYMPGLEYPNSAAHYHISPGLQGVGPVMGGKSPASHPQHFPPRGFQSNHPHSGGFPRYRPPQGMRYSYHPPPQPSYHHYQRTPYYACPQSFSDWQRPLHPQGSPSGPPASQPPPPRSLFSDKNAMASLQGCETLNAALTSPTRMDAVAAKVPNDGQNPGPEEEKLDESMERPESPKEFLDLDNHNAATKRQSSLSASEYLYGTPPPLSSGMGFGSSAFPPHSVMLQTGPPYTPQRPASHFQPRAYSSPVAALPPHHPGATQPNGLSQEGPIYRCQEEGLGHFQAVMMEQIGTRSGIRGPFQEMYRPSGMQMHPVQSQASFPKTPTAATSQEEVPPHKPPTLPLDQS
Chain of Bromodomain adjacent to zinc finger domain protein 2A (Q9UIF9 whole entry, the tested form may be a part): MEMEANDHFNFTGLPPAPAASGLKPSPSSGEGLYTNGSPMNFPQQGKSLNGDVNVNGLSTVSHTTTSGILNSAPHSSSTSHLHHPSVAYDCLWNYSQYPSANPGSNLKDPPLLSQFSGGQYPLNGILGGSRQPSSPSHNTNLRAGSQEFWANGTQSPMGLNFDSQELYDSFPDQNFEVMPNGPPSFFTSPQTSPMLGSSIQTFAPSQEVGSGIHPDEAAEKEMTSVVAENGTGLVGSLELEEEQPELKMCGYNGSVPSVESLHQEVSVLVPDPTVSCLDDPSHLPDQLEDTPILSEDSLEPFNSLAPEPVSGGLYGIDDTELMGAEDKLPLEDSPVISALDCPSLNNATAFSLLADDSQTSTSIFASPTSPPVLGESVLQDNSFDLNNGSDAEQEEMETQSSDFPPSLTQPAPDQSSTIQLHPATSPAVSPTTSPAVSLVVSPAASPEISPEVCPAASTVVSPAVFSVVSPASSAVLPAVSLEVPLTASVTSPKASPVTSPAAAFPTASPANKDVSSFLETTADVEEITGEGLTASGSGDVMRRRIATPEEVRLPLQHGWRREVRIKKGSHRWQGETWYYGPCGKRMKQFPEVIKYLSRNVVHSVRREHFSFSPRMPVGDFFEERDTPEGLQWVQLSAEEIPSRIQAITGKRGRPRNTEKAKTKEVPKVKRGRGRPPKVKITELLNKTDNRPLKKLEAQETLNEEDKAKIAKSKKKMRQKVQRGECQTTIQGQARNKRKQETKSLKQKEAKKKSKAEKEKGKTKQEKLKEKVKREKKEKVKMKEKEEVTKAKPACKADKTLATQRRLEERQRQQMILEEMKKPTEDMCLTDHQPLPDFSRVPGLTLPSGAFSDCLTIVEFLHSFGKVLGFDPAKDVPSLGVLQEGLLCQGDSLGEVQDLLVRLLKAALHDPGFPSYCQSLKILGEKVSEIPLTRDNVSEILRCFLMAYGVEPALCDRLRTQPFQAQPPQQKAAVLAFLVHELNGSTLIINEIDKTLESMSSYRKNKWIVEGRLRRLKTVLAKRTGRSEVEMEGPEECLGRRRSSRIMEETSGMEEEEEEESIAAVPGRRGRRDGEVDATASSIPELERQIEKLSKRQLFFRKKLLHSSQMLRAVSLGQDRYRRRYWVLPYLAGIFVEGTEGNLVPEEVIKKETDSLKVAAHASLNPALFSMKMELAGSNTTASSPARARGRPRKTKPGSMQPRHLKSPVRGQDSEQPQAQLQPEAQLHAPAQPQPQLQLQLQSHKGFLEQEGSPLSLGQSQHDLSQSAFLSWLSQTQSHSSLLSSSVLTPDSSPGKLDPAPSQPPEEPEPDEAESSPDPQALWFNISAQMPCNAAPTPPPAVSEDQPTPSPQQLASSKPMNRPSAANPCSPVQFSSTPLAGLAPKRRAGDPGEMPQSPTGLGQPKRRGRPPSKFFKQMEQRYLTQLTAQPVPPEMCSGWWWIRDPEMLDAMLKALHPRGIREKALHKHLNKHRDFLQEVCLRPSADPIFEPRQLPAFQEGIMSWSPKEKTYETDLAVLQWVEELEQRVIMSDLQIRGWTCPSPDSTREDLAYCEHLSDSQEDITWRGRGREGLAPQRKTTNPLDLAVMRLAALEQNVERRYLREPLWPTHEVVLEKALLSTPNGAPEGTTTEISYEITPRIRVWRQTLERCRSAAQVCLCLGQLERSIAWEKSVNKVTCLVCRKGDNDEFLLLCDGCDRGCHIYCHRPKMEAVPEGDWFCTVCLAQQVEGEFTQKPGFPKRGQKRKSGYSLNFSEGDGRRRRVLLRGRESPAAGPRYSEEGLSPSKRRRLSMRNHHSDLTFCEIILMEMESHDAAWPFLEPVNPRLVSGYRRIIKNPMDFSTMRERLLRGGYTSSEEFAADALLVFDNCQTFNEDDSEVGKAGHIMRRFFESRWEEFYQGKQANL

For `CCc1cc2cc(NS(=O)(=O)c3ccc(C#N)cc3)ccc2n(CC)c1=O`, the figures for the IC50 in data set [1], in data set [2] and in [3] were greater than 20 µM, greater than 100 µM and greater than 100 µM, respectively.

On to `Cc1cc2cc(NS(=O)(=O)c3ccc(C#N)cc3)ccc2n(C)c1=O`, for which the GI50 was 1 to 10 µM with SW-620; 1.3 µM with OCI-AML2; 1 to 10 µM in [5]; 1 to 10 µM with SK-CO-1; 1 to 10 µM with HepG2. In addition, the half-maximal inhibitory concentration (IC50) in data set [4] was 0.76 µM; in [8] it was 2 µM. In [6], this molecule showed an AUC(0-inf) of 5700 ng·h/mL. For the same molecule, the time of peak concentration (Tmax) in data set [7] was found to be 1 h.
